Activity calls are given as the source filed them. The rule behind the calls is not given here. Positions of bridges follow the written chain, without caps; N, C: chain ends. Residues, ends and D or L forms follow the SMILES beside them.
Key:
[1] = molecular target: Sodium channel protein type 3 subunit alpha (Homo sapiens) (UniProt Q9NY46); test: Inhibition of human NaV1.3 at 100 uM
Procedure, shortened: (§1)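 Two-electrode voltage clamp of oocytes injected with 50 nl cRNA (1 ng/nl) and recorded 1–4 days later at 18–22 °C. Bath was 96 mM NaCl, 2 mM KCl, 1.8 mM CaCl2, 2 mM MgCl2, 5 mM HEPES pH 7.4. Toxin was applied to the bath at 100 µM. Currents were evoked by 100 ms depolarisation to the voltage of maximal sodium current, filtered at 2 kHz and sampled at 20 kHz.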

[2] = molecular target: Sodium channel protein type 2 subunit alpha (Homo sapiens) (UniProt Q99250); test: Inhibition of human NaV1.2 at 100 uM; procedure, shortened: as §1
[3] = molecular target: Sodium channel protein type 1 subunit alpha (Homo sapiens) (UniProt P35498); test: Inhibition of human NaV1.1 at 100 uM; procedure, shortened: as §1
[4] = molecular target: T1, Melanocyte-stimulating hormone receptor (Homo sapiens, UniProt Q01726); test: Activity at N-terminal HA-tagged and C-terminal FLAG-tagged human MC1R expressed in HEK293 cells assessed as potentiation of alpha-MSH-induced cAMP accumulation at 100 uM incubated for 3 hrs by luciferase reporter gene assay; assay type: functional, cell-based
Target sequence in this assay (Q01726 whole entry, looked up): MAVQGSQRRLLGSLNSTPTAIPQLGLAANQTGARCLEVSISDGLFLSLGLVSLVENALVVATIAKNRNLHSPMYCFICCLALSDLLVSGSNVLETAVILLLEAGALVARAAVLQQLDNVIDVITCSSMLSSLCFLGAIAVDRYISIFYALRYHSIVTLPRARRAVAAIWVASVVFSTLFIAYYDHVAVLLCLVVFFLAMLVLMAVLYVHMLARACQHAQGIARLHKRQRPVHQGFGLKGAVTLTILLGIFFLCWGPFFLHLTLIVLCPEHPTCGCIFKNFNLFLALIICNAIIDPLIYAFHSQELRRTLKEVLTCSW

Melanocortin receptor 4 [5] = molecular target: T2, Melanocortin receptor 4 (Homo sapiens, UniProt P32245); test: Agonist activity at human MC4R expressed in HEK293 cells assessed as stimulation of cAMP accumulation at 100 uM incubated for 3 hrs by luciferase reporter gene assay; assay type: functional, cell-based
[6] = molecular target: T1, Melanocyte-stimulating hormone receptor; test: Agonist activity at N-terminal HA-tagged and C-terminal FLAG-tagged human MC1R expressed in HEK293 cells assessed as stimulation of cAMP accumulation at 100 uM incubated for 3 hrs by luciferase reporter gene assay; assay type: functional, cell-based
Target sequence in this assay (Q01726 whole entry, looked up): as above

HEK293 = test: Effect on cAMP production in HEK293 cells at 100 uM incubated for 3 hrs by luciferase reporter gene assay; assay type: functional, cell-based; details: Homo sapiens
Melanocortin receptor 5 = Melanocortin receptor 5 (Homo sapiens, UniProt P33032); test: Displacement of [125I]-NDP-alpha-MSH from human MC5R expressed in CHO-K1 cell membranes incubated for 3 hrs by top-count beta counting
Procedure, shortened: (§2)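 Membranes were from CHO cells stably expressing hMC1R, hMC4R or hMC5R, or from HEK293 cells expressing hMC3R. Competition used 50 pM 125I-NDP-α-MSH with varied competitor, 3 h at room temperature, in 25 mM HEPES pH 7.4, 1 mM MgCl2, 1 mM CaCl2, 0.2 g/L BSA. Nonspecific binding was set with 1 µM NDP-α-MSH. Samples were filtered on PEI-treated GF/C and scintillation counted. At least three experiments in duplicate, mean ± SEM.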

Melanocortin receptor 4 [7] = molecular target: T2, Melanocortin receptor 4; test: Displacement of [125I]-NDP-alpha-MSH from human MC4R expressed in CHO-K1 cell membranes incubated for 3 hrs by top-count beta counting; procedure, shortened: as §2
[8] = molecular target: T1, Melanocyte-stimulating hormone receptor; test: Displacement of [125I]-NDP-alpha-MSH from human MC1R expressed in CHO-K1 cell membranes incubated for 3 hrs by top-count beta counting; procedure, shortened: as §2
Target sequence in this assay (Q01726 whole entry): as the sequence (Q01726 whole entry, looked up) above

Melanocortin receptor 4 [9] = molecular target: T2, Melanocortin receptor 4; test: Displacement of [125I]-NDP-alpha-MSH from human MC4R expressed in CHO-K1 cell membranes incubated for 3 hrs by top-count beta counting relative to control; details: concentration not given here; procedure, shortened: as §2
[10] = molecular target: Sodium channel protein type 4 subunit alpha (Homo sapiens) (UniProt P35499); test: Inhibition of human NaV1.4 at 100 uM; procedure, shortened: as §1
[11] = molecular target: Sodium channel protein type 5 subunit alpha (Homo sapiens, UniProt Q14524); test: Inhibition of human NaV1.5 at 100 uM; procedure, shortened: as §1
[12] = molecular target: Sodium channel protein type 8 subunit alpha (Homo sapiens) (UniProt Q9UQD0); test: Inhibition of human NaV1.6 at 100 uM; procedure, shortened: as §1
[13] = molecular target: Potassium voltage-gated channel subfamily A member 1 (Homo sapiens) (UniProt Q09470); test: Inhibition of human Kv1.1 at 100 uM
Procedure, shortened: (§3)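 Potassium currents were recorded by two-electrode voltage clamp in oocytes 1–4 days after injecting 50 nl cRNA (1 ng/nl), at 18–22 °C. Bath was 96 mM NaCl, 2 mM KCl, 1.8 mM CaCl2, 2 mM MgCl2, 5 mM HEPES pH 7.4. Toxin was bath-applied at 100 µM. Currents were filtered at 0.5 kHz and sampled at 2 kHz.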

[14] = molecular target: Potassium voltage-gated channel subfamily A member 2 (Homo sapiens) (UniProt P16389); test: Inhibition of human Kv1.2 at 100 uM; procedure, shortened: as §3
[15] = molecular target: Potassium voltage-gated channel subfamily A member 3 (Homo sapiens) (UniProt P22001); test: Inhibition of human Kv1.3 at 100 uM; procedure, shortened: as §3
[16] = molecular target: Potassium voltage-gated channel subfamily A member 4 (Homo sapiens) (UniProt P22459); test: Inhibition of human Kv1.4 at 100 uM; procedure, shortened: as §3
[17] = molecular target: Potassium voltage-gated channel subfamily A member 5 (Homo sapiens) (UniProt P22460); test: Inhibition of human Kv1.5 at 100 uM; procedure, shortened: as §3
[18] = molecular target: Potassium voltage-gated channel subfamily A member 6 (Homo sapiens) (UniProt P17658); test: Inhibition of human Kv1.6 at 100 uM; procedure, shortened: as §3
[19] = molecular target: Potassium voltage-gated channel subfamily B member 1 (Homo sapiens) (UniProt Q14721); test: Inhibition of human Kv2.1 at 100 uM; procedure, shortened: as §3
[20] = molecular target: Voltage-gated potassium channel KCNC1 (Homo sapiens) (UniProt P48547); test: Inhibition of human Kv3.1 at 100 uM; procedure, shortened: as §3
[21] = molecular target: A-type voltage-gated potassium channel KCND3 (Homo sapiens, UniProt Q9UK17); test: Inhibition of human Kv4.3 at 100 uM; procedure, shortened: as §3
[22] = molecular target: Potassium voltage-gated channel subfamily KQT member 1 (Homo sapiens, UniProt P51787); test: Inhibition of human Kv7.1 at 100 uM; procedure, shortened: as §3
[23] = molecular target: Potassium voltage-gated channel subfamily KQT member 3 (Homo sapiens) (UniProt O43525); test: Inhibition of human Kv7.3 at 100 uM; procedure, shortened: as §3
[24] = molecular target: Voltage-gated delayed rectifier potassium channel KCNH1 (Homo sapiens) (UniProt O95259); test: Inhibition of human Kv10.1 at 100 uM; procedure, shortened: as §3
[25] = molecular target: Voltage-gated inwardly rectifying potassium channel KCNH2 (Homo sapiens, UniProt Q12809); test: Inhibition of human Kv11.1 at 100 uM; procedure, shortened: as §3
[26] = molecular target: G protein-activated inward rectifier potassium channel 1 (Homo sapiens) (UniProt P48549); test: Inhibition of human GIRK1 at 100 uM
Procedure, shortened: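 Two-electrode voltage clamp of cRNA-injected oocytes at 18–22 °C, holding at −70 mV. Oocytes were superfused with high-K+ solution (96 mM KCl, 2 mM NaCl, 1 mM MgCl2, 1.8 mM CaCl2, 5 mM HEPES pH 7.5). Toxin was applied to the bath at 100 µM. Currents were filtered at 0.05 kHz and sampled at 0.1 kHz.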

[27] = molecular target: Voltage-dependent T-type calcium channel subunit alpha-1I (Homo sapiens) (UniProt Q9P0X4); test: Inhibition of human Cav3.3 at 100 uM
Procedure, shortened: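 Oocyte two-electrode voltage clamp at 18–22 °C, 1–4 days after cRNA injection (50 nl, 1 ng/nl). Toxin was bath-applied at 100 µM. Currents were carried by 10 mM Ba2+ and elicited by 200 ms depolarisations from −90 mV to between −50 and +30 mV, filtered at 0.5 kHz and sampled at 2 kHz.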

[28] = molecular target: Acetylcholine receptor; alpha1/beta1/delta/gamma (Homo sapiens) (UniProt P02708+P07510+P11230+Q07001); test: Inhibition of human nAChR alpha1(2)beta1gammadelta; assay type: protein-complex assay
[29] = molecular target: Neuronal acetylcholine receptor subunit alpha-7 (Homo sapiens) (UniProt P36544); test: Inhibition of human nAChR alpha7
[30] = molecular target: Sodium channel protein type 10 subunit alpha (Homo sapiens) (UniProt Q9Y5Y9); test: Inhibition of human NaV1.8 at 100 uM
Melanocortin receptor 3 = Melanocortin receptor 3 (Homo sapiens, UniProt P41968); test: Displacement of [125I]-NDP-alpha-MSH from human MC3R expressed in HEK293 cell membranes incubated for 3 hrs by top-count beta counting
Melanocortin receptor 4 [31] = molecular target: T2, Melanocortin receptor 4; test: Antagonist activity at human MC4R transiently expressed in HEK293 cells assessed as reduction in alpha-MSH-induced cAMP accumulation at 100 uM incubated for 3 hrs by luciferase reporter gene assay

T2 sequence (P32245 whole entry): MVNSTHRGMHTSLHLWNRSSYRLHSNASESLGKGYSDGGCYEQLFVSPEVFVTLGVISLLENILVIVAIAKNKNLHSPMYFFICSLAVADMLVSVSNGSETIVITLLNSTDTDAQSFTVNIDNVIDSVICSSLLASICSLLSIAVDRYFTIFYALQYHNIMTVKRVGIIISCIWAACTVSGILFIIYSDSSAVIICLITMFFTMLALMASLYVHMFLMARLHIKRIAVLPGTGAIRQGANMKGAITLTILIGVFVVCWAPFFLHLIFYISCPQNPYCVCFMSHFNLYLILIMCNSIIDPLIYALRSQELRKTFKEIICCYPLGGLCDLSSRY
Sequence of Voltage-dependent T-type calcium channel subunit alpha-1I (Homo sapiens) (Q9P0X4 whole entry): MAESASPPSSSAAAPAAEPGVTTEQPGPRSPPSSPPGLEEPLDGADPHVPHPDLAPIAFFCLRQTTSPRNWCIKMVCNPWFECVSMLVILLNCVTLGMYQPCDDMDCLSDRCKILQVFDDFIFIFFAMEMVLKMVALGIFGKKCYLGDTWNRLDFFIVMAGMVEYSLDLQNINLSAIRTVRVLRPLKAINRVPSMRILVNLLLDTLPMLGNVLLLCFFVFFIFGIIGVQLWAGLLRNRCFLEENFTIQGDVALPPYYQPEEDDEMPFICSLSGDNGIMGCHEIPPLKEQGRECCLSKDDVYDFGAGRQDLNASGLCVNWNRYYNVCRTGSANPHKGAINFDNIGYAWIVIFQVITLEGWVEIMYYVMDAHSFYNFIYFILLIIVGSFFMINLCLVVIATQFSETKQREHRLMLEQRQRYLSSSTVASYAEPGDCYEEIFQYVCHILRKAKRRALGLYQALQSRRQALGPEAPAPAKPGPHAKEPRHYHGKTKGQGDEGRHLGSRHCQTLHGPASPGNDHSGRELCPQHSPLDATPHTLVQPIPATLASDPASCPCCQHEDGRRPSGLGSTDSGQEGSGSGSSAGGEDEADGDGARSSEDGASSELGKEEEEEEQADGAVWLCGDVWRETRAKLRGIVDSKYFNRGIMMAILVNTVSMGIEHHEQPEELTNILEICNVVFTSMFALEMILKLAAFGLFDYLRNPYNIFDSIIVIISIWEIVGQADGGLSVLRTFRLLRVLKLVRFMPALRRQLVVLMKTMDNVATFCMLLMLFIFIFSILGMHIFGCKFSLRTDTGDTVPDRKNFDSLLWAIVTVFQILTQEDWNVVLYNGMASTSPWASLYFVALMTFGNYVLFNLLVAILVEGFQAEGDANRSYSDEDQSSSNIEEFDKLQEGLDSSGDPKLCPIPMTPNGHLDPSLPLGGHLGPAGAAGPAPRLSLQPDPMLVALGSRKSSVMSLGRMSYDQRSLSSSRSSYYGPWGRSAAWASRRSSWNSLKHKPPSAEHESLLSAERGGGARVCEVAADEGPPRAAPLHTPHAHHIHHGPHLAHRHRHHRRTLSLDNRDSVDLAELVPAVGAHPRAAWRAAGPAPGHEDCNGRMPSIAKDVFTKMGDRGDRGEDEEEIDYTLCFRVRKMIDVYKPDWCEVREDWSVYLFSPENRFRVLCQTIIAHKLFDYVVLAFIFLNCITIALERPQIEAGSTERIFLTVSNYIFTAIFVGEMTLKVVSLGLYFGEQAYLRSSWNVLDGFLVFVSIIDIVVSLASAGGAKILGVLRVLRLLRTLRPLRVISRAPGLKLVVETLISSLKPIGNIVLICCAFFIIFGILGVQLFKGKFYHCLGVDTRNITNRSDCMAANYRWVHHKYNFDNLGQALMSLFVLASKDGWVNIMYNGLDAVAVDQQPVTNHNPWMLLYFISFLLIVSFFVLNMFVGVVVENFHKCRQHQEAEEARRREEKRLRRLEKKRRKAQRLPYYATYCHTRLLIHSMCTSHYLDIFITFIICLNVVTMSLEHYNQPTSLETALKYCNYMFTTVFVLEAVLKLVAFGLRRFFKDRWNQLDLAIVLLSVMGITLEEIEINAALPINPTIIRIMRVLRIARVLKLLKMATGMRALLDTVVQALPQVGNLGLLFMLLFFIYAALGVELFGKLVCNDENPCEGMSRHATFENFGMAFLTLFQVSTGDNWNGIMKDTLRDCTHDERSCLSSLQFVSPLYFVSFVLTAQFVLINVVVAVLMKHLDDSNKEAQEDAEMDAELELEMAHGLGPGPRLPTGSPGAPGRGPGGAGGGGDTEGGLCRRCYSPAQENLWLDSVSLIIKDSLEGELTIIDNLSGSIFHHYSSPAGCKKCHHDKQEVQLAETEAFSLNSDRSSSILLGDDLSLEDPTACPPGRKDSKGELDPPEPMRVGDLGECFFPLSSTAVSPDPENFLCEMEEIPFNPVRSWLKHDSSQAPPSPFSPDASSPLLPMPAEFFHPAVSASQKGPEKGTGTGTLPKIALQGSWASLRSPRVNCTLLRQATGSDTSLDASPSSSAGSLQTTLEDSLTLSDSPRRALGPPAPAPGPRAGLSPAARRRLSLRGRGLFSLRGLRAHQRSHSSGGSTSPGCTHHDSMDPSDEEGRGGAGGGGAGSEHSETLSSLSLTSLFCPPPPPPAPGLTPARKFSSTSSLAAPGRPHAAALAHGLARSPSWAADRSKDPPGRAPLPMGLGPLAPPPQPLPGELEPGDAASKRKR
Sequence of Potassium voltage-gated channel subfamily A member 2 (Homo sapiens) (P16389 whole entry): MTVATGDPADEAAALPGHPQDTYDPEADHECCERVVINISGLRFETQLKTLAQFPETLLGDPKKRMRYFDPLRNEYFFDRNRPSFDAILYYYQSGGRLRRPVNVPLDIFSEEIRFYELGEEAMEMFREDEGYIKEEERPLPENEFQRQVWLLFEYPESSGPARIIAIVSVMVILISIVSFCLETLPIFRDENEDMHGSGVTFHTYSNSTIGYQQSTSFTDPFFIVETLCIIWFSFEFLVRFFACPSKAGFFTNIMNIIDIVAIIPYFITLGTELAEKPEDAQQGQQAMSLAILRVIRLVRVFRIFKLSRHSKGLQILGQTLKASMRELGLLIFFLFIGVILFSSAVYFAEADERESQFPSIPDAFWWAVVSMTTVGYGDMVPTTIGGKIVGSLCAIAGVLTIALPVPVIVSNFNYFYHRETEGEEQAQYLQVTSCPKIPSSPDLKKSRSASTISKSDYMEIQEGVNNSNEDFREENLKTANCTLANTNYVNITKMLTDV
Sequence of Potassium voltage-gated channel subfamily KQT member 1 (P51787 whole entry): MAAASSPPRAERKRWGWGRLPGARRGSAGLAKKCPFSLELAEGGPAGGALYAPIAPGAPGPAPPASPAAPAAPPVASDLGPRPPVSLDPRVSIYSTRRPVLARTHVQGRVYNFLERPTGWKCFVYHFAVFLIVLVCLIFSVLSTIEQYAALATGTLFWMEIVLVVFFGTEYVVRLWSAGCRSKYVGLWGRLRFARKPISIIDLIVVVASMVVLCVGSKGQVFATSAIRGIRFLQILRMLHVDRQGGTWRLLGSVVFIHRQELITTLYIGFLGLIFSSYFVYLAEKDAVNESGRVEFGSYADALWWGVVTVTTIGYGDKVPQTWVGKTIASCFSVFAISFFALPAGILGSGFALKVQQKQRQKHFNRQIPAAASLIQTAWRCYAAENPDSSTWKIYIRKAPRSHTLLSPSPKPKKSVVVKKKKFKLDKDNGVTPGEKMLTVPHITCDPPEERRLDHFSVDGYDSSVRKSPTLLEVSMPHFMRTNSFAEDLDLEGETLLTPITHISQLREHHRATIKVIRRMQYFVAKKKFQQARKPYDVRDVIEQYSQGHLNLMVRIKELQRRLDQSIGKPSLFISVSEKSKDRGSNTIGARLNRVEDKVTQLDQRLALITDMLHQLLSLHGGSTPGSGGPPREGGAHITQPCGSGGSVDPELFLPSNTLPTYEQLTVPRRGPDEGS
Sequence of Melanocortin receptor 3 (P41968 whole entry): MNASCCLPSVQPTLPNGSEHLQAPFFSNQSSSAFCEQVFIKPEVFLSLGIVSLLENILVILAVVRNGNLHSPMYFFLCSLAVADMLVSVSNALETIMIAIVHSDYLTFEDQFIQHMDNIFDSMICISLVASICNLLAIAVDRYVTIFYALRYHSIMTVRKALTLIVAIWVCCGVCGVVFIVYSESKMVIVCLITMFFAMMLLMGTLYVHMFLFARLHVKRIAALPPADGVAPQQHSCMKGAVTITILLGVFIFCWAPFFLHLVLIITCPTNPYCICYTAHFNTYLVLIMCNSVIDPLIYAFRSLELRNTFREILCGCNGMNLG
Sequence of Potassium voltage-gated channel subfamily A member 5 (Homo sapiens) (P22460 whole entry): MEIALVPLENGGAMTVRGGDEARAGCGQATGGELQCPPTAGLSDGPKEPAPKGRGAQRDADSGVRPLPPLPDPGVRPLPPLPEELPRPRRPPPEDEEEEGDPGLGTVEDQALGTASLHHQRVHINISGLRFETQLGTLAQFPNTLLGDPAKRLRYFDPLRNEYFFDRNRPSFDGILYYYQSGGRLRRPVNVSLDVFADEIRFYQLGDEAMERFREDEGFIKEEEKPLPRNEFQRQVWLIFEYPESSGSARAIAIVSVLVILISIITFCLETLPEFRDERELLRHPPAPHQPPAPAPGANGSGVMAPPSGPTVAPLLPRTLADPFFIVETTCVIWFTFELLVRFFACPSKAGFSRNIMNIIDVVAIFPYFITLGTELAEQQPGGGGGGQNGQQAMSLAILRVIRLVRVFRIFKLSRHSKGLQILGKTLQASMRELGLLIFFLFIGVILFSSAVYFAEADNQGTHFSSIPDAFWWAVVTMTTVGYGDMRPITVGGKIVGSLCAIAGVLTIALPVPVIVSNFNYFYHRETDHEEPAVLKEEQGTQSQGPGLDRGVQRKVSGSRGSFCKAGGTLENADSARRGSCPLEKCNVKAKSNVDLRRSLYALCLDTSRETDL

SMILES | inhibition [1] | inhibition [2] | inhibition [3] | Activity [4] | Activity (Melanocortin receptor 4 [5]) | Activity [6] | Activity (HEK293) | Ki (Melanocortin receptor 5) [µM] | Ki (Melanocortin receptor 4 [7]) [µM] | Ki [8] [µM] | inhibition (Melanocortin receptor 4 [9]) [%] | inhibition [10] | inhibition (INH) [11] | inhibition [12] | inhibition [13] | inhibition [14] | inhibition [15] | inhibition [16] | inhibition [17] | inhibition [18] | further results
CC[C@H](C)[C@@H]1NC(=O)[C@H](C)NC(=O)[C@H](CCCCN)NC(=O)[C@H](CC(C)C)NC(=O)[C@@H]2CSSC[C@@H](C(=O)O)NC(=O)[C@H](CCCCN)NC(=O)[C@@H]3CSSC[C@H](NC(=O)[C@H](CCC(=O)O)NC(=O)[C@H](C(C)C)NC(=O)[C@H](CO)NC(=O)[C@H](C)NC(=O)[C@H](CO)NC(=O)[C@@H](NC(=O)[C@H](CCCNC(=N)N)NC(=O)[C@H](CCSC)NC(=O)[C@H](CC(=O)O)NC(=O)[C@H](CCSC)NC(=O)[C@@H](N)CCC(N)=O)CSSC[C@H](NC(=O)[C@H](CCCCN)NC(=O)CNC(=O)[C@H](Cc4ccccc4)NC(=O)[C@H]([C@@H](C)CC)NC(=O)[C@H](CO)NC(=O)CNC1=O)C(=O)N[C@@H](CCSC)C(=O)N[C@@H](CC(N)=O)C(=O)N[C@@H](CCCCN)C(=O)N[C@@H](CCCCN)C(=O)N3)C(=O)N[C@@H](CCCCN)C(=O)N[C@@H](CCC(N)=O)C(=O)N[C@@H](CCCCN)C(=O)N2 (H-QMDMRCSASVECKQKCLKAIGSIFGKCMNKKCKC-OH; disulfide 6-27, 12-32, 16-34) | inactive | inactive | inactive | Active | inactive | Active | inactive | 2.2 | 2.6 | 2.9 | 86 | inactive | Not Active | inactive | inactive | inactive | inactive | inactive | inactive | inactive | inhibition [19]: inactive; inhibition [20]: inactive; inhibition (INH) [21]: Not Active; inhibition (INH) [22]: Not Active; inhibition [23]: inactive; inhibition [24]: inactive; inhibition (INH) [25]: Not Active; inhibition [26]: inactive; inhibition [27]: inactive; inhibition [28]: inactive; inhibition [29]: inactive; inhibition [30]: inactive; Ki (Melanocortin receptor 3): 3.9 µM; Activity (Melanocortin receptor 4 [31]): inactive
CC[C@H](C)[C@@H]1NC(=O)[C@@H]2CCCN2C(=O)CNC(=O)[C@H](CO)NC(=O)[C@@H]2CSSC[C@@H]3NC(=O)[C@H]([C@@H](C)O)NC(=O)CNC(=O)[C@H](CSSC[C@H](NC(=O)[C@@H](N)CCCNC(=N)N)C(=O)N[C@@H](CC(C)C)C(=O)N[C@@H](Cc4cnc[nH]4)C(=O)N[C@@H](C)C(=O)NCC(=O)N[C@@H](C)C(=O)N[C@@H](C)C(=O)N2)NC(=O)[C@H](CSSC[C@@H](C(=O)N[C@H](C(=O)O)[C@@H](C)O)NC(=O)[C@H](CCCCN)NC(=O)[C@H](CCCNC(=N)N)NC(=O)[C@H](CCCNC(=N)N)NC(=O)[C@H](CO)NC3=O)NC(=O)[C@@H]2CCCN2C(=O)[C@H]([C@@H](C)CC)NC(=O)[C@H](CCCCN)NC(=O)[C@H](CCC(N)=O)NC1=O (H-RCLHAGAACSGPIQKIPCCGTCSRRKCT-OH; disulfide 2-19, 9-22, 18-27) | inactive | inactive | inactive | Active | inactive | Active | inactive | 10 | 7.1 | 1.8 | 97 | inactive | Not Active | inactive | inactive | inactive | inactive | inactive | inactive | inactive | inhibition [19]: inactive; inhibition [20]: inactive; inhibition (INH) [21]: Not Active; inhibition (INH) [22]: Not Active; inhibition [23]: inactive; inhibition [24]: inactive; inhibition (INH) [25]: Not Active; inhibition [26]: inactive; inhibition [27]: inactive; inhibition [28]: inactive; inhibition [29]: inactive; inhibition [30]: inactive; Ki (Melanocortin receptor 3): 19.8 µM; Activity (Melanocortin receptor 4 [31]): inactive
